Measurements published in ChEMBL document CHEMBL1146382, “Design and synthesis of BACE1 inhibitors containing a novel norstatine derivative (2R,3R)-3-amino-2-hydroxy-4-(phenylthio)butyric acid” (Bioorg Med Chem Lett, 2007).
Numbered stars: 1 amine (or outer) side, 2 acyl side, 3 side chain; on linkers, the order of the positions; unused ones are H or OH. Square brackets hold non-standard residues; d marks the D form. Peptide text beside a SMILES is read from it. β3hPhe(2R-OH) = O=C([C@H](O)[C@H](Cc1ccccc1)N[*:1])[*:2]; X1 = O=C([C@H](O)[C@H](CSc1ccccc1)N[*:1])[*:2]

Columns and labels:
[1] = molecular target: Beta-secretase 1 (Homo sapiens) (UniProt P56817); test: Inhibition of human recombinant BACE1 at 0.2 uM
How it was run: (§1)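 Recombinant human BACE1 enzymatic assay. Inhibition is expressed as the percent decrease in substrate cleaved by the enzyme.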

[2] = molecular target: Beta-secretase 1 (Homo sapiens) (UniProt P56817); test: Inhibition of human recombinant BACE1 at 2 uM; how it was run: as §1

Beta-secretase 1 (Homo sapiens), sequence (P56817 whole entry): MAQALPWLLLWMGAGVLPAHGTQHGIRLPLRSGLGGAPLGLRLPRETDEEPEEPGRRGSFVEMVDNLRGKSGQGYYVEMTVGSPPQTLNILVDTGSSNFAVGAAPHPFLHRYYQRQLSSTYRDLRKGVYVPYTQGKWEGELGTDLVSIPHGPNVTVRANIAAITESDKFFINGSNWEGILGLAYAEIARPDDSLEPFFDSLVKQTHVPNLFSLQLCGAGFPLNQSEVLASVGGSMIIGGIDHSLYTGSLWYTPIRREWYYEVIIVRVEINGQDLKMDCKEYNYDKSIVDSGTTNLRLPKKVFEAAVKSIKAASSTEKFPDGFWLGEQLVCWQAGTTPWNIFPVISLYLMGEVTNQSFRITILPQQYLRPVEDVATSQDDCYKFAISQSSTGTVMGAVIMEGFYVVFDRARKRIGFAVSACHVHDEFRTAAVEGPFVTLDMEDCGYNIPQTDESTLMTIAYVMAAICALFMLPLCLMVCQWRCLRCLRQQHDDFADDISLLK

CC(C)C[C@H](NC(=O)[C@@H](NC(=O)[C@@H](N)CNC(=O)c1cc(N)cc(C(=O)O)c1)C(C)C)C(=O)N[C@@H](Cc1ccccc1)[C@@H](O)C(=O)Nc1cccc(C(=O)O)c1
inhibition [1]: 80% | inhibition [2]: 98%

CC(C)C[C@H](NC(=O)[C@@H](NC(=O)[C@@H](N)CNC(=O)c1cc(N)cc(C(=O)O)c1)C(C)C)C(=O)N[C@@H](CSc1ccccc1)[C@@H](O)C(=O)Nc1cccc(C(=O)O)c1
inhibition [1]: 86% | inhibition [2]: 99%

CC(C)C[C@H](NC(=O)[C@@H](NC(=O)[C@@H](N)CCC(=O)O)C(C)C)C(=O)N[C@@H](CSc1ccccc1)[C@@H](O)C(=O)Nc1cccc(C(=O)O)c1
inhibition [1]: 57% | inhibition [2]: 96%

CC(C)C[C@H](NC(=O)[C@@H](NC(=O)[C@@H](N)CCC(=O)O)C(C)C)C(=O)N[C@@H](Cc1ccccc1)[C@@H](O)C(=O)N[C@@H](CC(=O)O)C(=O)N[C@@H](C)C(=O)N[C@@H](CCC(=O)O)C(=O)N[C@@H](Cc1ccccc1)C(=O)O (H-EVL[β3hPhe(2R-OH)]DAEF-OH)
inhibition [1]: 32%

CC(C)C[C@H](NC(=O)[C@@H](NC(=O)[C@@H](N)CCC(=O)O)C(C)C)C(=O)N[C@@H](CSc1ccccc1)[C@@H](O)C(=O)N[C@@H](CC(=O)O)C(=O)N[C@@H](C)C(=O)N[C@@H](CCC(=O)O)C(=O)N[C@@H](Cc1ccccc1)C(=O)O (H-EVL[X1]DAEF-OH)
inhibition [1]: 34% | inhibition [2]: 82%

CC(C)C[C@H](NC(=O)[C@@H](NC(=O)[C@@H](N)CCC(=O)O)C(C)C)C(=O)N[C@@H](CSc1ccccc1)[C@@H](O)C(=O)N[C@@H](CC(=O)O)C(=O)O (H-EVL[X1]D-OH)
inhibition [2]: 69%
